Published values pooled from the literature.
Compare with care: the assays were run in different laboratories.
KDR: Vascular endothelial growth factor receptor 2 (KDR, Homo sapiens, UniProt P35968)
PIP5K1A: Phosphatidylinositol 4-phosphate 5-kinase type-1 alpha (PIP5K1A, Homo sapiens, UniProt Q99755)

CCCCC(=O)Nc1ccc(-c2ccc3ncn(CCC)c(=O)c3c2)cn1
remaining binding (Interleukin-1 receptor-associated kinase 3 (IRAK3, Homo sapiens, UniProt Q9Y616); binding, competition with immobilised ligand; 0.5 µM): 99%

Cc1cc(O)c(-c2ccc([C@@H](C)CN(C)C)cc2)c2c1[nH]c(=O)c1sccc12
inhibition (Serine/threonine-protein kinase Nek4 (NEK4, Homo sapiens, UniProt P51957); enzyme activity, inhibitor; 0.1 µM): 0.965%

CCN1/C(=C/C(C)=O)Sc2ccc(F)cc21
inhibition (Vasopressin V1b receptor (AVPR1B, Homo sapiens, UniProt P47901); ligand displacement, radioligand; 10 µM): 2.63%

CC1=C(/C=C/C(C)=C/C=C/C(C)=C/C=C/C=C(C)/C=C/C=C(C)/C=C/C2=C(C)CCCC2(C)C)C(C)(C)CCC1
inhibition (KDR; enzyme activity, inhibitor, TR-FRET; 40 µM): -6.3%

CC(=O)/C=C/C=C(C)/C=C/C1=C(C)CC(O)CC1(C)C (stereo in doubt)
ΔTm (D14 (Oryza sativa, UniProt Q10QA5); thermal stability, DSF; 10 µM): 2.75 °C

COc1ccc(-c2cc(=O)c3c(O)cc(O[C@@H]4O[C@H](CO[C@@H]5O[C@@H](C)[C@H](O)[C@@H](O)[C@H]5O)[C@@H](O)[C@H](O)[C@H]4O)cc3o2)cc1O
inhibition (KDR; enzyme activity, inhibitor, TR-FRET; 40 µM): 51.5%

CC(=O)ON=C1C=CC(=C(C#N)c2ccccc2)C=C1
activity vs control (Glycogen synthase kinase-3 beta (GSK3B, Homo sapiens, UniProt P49841); enzyme activity, inhibitor, ADP detection; 20 µM): 82%

CC(C)c1ccc(Sc2ccc3nnc(C(F)(F)F)n3n2)cc1
remaining activity (Glutamate NMDA receptor; Grin1/Grin2a (Grin1/Grin2a, Rattus norvegicus, UniProt P35439+Q00959); ion current, two-electrode voltage clamp; 30 µM, oocytes): 97%

Cc1cc(S(=O)(=O)N[C@H]2CC[C@H](CN3CCN(c4ccc(C5CCC(=O)NC5=O)cc4F)CC3)CC2)ccc1Nc1ncc(C(F)(F)F)c(N2CCC[C@](C)(O)C2)n1 (stereo partly drawn)
remaining binding (PIP5K1A; binding, competition with immobilised ligand; 1 µM): 70%

COc1ccc2oc(-c3ccc4nc(N)oc4c3)c/c(=N\c3ccccc3NC(=O)CCN)c2c1
remaining binding (Activin receptor type-1-like (ACVRL1, Homo sapiens, UniProt P37023); binding; 1 µM): 106%

CNS(=O)(=O)c1ccc(Nc2ncc(C(F)(F)F)c(N3CCC[C@](C)(O)C3)n2)c(C)c1
remaining binding (PIP5K1A; binding, competition with immobilised ligand; 1 µM): 100%

C1=C/COCc2cc(ccc2OCCN2CCCC2)Nc2nccc(n2)-c2cccc(c2)COC/1
remaining signal (1-phosphatidylinositol 3-phosphate 5-kinase (PIKFYVE, Homo sapiens, UniProt Q9Y2I7); cell-free assay; 0.1 µM): 17%
